The target of assay [1] is T1, Choline O-acetyltransferase (Rattus norvegicus, UniProt P32738).
T1 sequence (P32738 whole entry): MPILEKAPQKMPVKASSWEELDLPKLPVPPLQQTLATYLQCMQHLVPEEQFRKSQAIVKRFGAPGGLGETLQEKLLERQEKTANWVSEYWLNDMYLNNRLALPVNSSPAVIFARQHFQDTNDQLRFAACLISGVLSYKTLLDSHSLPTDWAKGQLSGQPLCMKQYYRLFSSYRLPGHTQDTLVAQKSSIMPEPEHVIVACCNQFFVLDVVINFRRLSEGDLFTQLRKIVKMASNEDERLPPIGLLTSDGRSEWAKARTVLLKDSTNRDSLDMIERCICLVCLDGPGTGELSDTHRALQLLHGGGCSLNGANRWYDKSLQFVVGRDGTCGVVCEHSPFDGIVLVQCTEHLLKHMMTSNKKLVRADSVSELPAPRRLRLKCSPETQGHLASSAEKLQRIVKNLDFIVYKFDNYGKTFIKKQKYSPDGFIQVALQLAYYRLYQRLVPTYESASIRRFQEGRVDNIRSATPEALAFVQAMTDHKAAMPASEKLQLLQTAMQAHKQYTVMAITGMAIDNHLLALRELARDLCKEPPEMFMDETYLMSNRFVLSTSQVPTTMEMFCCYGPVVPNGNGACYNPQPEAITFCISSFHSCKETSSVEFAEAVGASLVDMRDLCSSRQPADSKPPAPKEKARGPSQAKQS
Put plainly: (§1) Inhibition of choline acetyltransferase (ChAT) activity. The note with it: read-out: I50.

A short description of assay [2]: Degree of specificity expressed as the ratio of I50 of AChE to I50 of ChAT. The gist of the method:
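Ratio of AChE I50 to ChAT I50. ChAT: partially purified rat brain enzyme, 3 min at 37 °C, 0.1 mM [14C]acetyl-CoA, 5 mM choline. AChE: commercial enzyme, 10 min at 37 °C, [14C]acetylcholine, 1% Triton-X. Radiometric read-out for both; inhibitors tested 10^-3–10^-8 M.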

Assay [3] has as its target T2, Acetylcholinesterase (Rattus norvegicus, UniProt P37136).
T2 sequence (P37136 whole entry): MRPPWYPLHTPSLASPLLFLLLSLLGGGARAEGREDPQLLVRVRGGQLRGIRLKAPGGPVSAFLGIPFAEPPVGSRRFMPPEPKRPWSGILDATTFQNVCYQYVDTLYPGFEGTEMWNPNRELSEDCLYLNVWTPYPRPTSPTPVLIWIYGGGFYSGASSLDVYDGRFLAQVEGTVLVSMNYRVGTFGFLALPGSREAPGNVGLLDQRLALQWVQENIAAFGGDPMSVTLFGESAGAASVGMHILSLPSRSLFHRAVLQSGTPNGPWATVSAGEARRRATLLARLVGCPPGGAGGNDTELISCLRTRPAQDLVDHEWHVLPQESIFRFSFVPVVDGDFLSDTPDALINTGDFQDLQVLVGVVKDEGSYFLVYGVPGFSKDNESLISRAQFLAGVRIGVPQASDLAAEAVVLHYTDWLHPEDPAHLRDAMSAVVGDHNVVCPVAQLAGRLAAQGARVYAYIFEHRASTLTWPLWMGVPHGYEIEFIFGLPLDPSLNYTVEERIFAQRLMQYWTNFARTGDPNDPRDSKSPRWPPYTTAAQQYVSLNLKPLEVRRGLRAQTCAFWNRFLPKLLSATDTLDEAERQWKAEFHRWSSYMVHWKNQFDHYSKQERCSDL
The assay is described as follows: Inhibition of acetylcholinesterase (AChE) activity. The note with it: read-out: I50.

In assay [4] the target is T3, Choline O-acetyltransferase (Rattus norvegicus) (UniProt P32738).
T3 sequence (whole entry): T1 sequence (P32738 whole entry)
The assay is described as follows: Inhibition of choline acetyltransferase (ChAT) activity; NI is no inhibition observed up to 0.001 M.

Assay [5] deals with T4, Acetylcholinesterase (Rattus norvegicus) (UniProt P37136).
T4 sequence (whole entry): T2 sequence (P37136 whole entry)

Assay [6] has as its target T1, Choline O-acetyltransferase. The assay is described as §1. The note with it: read-out: I50. In a few lines:
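Rat brain enzyme, partially purified (through CM-Sephadex batch elution), stored -20 °C, diluted for linear kinetics. Radiolabelled product counted by scintillation. Inhibitors tested 10^-3–10^-8 M; I50 reported.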
This is another data set of the same source.

Activity calls are given as the source filed them. No cut-off for these calls is given here.

The source of these data is ChEMBL document CHEMBL1124246, “Evaluation of the side arm of (naphthylvinyl)pyridinium inhibitors of choline acetyltransferase” (J Med Chem, 1988).

On to `C[n+]1ccc(/C=C/c2cccc3ccccc23)cc1`, for which the IC50 in assay [1] worked out at 0.39 µM; in assay [3] it was 30 µM. For the same compound, the Ratio in assay [2] amounted to 77.
In the same order, the values of `O=C(O)CC[n+]1ccc(/C=C/c2cccc3ccccc23)cc1` are 40 µM, 1000 µM and 25.
For the compound `O=C(CBr)C[n+]1ccc(/C=C/c2cccc3ccccc23)cc1`, the IC50 is 10 µM in assay [1] and 40 µM in assay [3]. The Ratio in assay [2] is 4.
Turning to `C[N+]1=CC=NC1/C=C/c1cccc2ccccc12` (stereo not given), the I50 result in assay [4] is “inactive”. Moreover, the IC50 in assay [3] worked out at 51 µM.
Regarding `CCOC(=O)C[n+]1ccc(/C=C/c2cccc3ccccc23)cc1`, the IC50 in assay [1] was 1 µM; in assay [3], 32 µM. For the same compound, in assay [2], the Ratio amounted to 32.
In the same order, the values of `NC(=O)C[n+]1ccc(/C=C/c2cccc3ccccc23)cc1` are 0.27 µM, 80 µM and 296.
The corresponding values for `OCC[n+]1ccc(/C=C/c2cccc3ccccc23)cc1` are 1.7 µM, 68 µM and 40.
Consider `CCOC(=O)C(C(=O)OCC)[n+]1ccc(/C=C/c2cccc3ccccc23)cc1`, for which the results for the IC50 in assay [1] and in assay [3] were 21 µM and 500 µM, respectively. The Ratio in assay [2] amounted to 24.
Take `NCC[n+]1ccc(/C=C/c2cccc3ccccc23)cc1`: the IC50 is 3.9 µM in assay [1] and 64 µM in assay [3]. For the same compound, the Ratio in assay [2] is 16.
In the case of `C(=C\c1cccc2ccccc12)/c1ccncc1`, the I50 result in assay [5] was “inactive”. In addition, in assay [1], the IC50 turned out to be 38 µM. The Ratio in assay [2] was over 26.
`CCNC(=O)NC(=O)C[n+]1ccc(/C=C/c2cccc3ccccc23)cc1`: the IC50 worked out at 3.9 µM in assay [1] and 130 µM in assay [3]. For the same compound, the Ratio in assay [2] worked out at 33.
In the same order, the values of `Cc1c[n+](CCN)ccc1/C=C/c1cccc2ccccc12` are 5 µM, 30 µM and 6.
In the same order, the values of `CCC[n+]1ccc(/C=C/c2cccc3ccccc23)cc1` are 0.19 µM, 17.5 µM and 92.
With `Cc1c[n+](CCC(=O)O)ccc1/C=C/c1cccc2ccccc12`, the IC50 amounted to 45 µM in assay [1] and 750 µM in assay [3]. Further, in assay [2], the Ratio amounted to 17.
The corresponding values for `CCCCCCC(C)OC(=O)CC(=O)C[n+]1ccc(/C=C/c2cccc3ccccc23)cc1` (stereo not given) are 50 µM, 350 µM and 7.
The corresponding values for `Cc1c[n+](CC(N)=O)ccc1/C=C/c1cccc2ccccc12` are 0.34 µM, 45 µM and 132.
The corresponding values for `CCOC(=O)C[n+]1ccc(/C=C/c2cccc3ccccc23)c(C)c1` are 1.2 µM, 10 µM and 8.
`CCCC[n+]1ccc(/C=C/c2cccc3ccccc23)cc1`: the IC50 in assay [1] stood at 0.37 µM; in assay [3] it was 3.9 µM. In assay [2], the Ratio worked out at 11.
Regarding `OCCC[n+]1ccc(/C=C/c2cccc3ccccc23)cc1`, the IC50 in assay [1] was determined as 1.3 µM; in assay [3] it was 36 µM. In addition, the Ratio in assay [2] amounted to 28.
Turning to `O=C(O)C[n+]1ccc(/C=C/c2cccc3ccccc23)cc1`, the I50 entry in assay [5] is “inactive”. In addition, the IC50 in assay [1] amounted to 46 µM. Besides, the Ratio in assay [2] is over 22.
The corresponding values for `Cc1cnccc1/C=C/c1cccc2ccccc12` are “inactive”, 40 µM and over 25.
For the compound `CC(=O)C[n+]1ccc(/C=C/c2cccc3ccccc23)cc1`, the IC50 in assay [1] was found to be 3.7 µM; in assay [3] it was 31 µM. Moreover, the Ratio in assay [2] worked out at 8.
Turning to `NC(=O)NC(=O)CBr`, the I50 entry in assay [5] is “inactive”. Moreover, the IC50 in assay [6] was 130 µM.
Take `CCNC(=O)NC(=O)CBr`: the I50 entry in assay [5] was “inactive”. Moreover, the IC50 in assay [6] was determined as 250 µM.
For the compound `O=C(CO)C[n+]1ccc(/C=C/c2cccc3ccccc23)cc1`, the IC50 in assay [1] was 3 µM. In addition, the Ratio in assay [2] was over 200.
Consider `NC(=O)NC(=O)C[n+]1ccc(/C=C/c2cccc3ccccc23)cc1`, for which the IC50 in assay [1] was 3.7 µM; in assay [3], 140 µM. In addition, the Ratio in assay [2] was 38.
The corresponding values for `NCCC[n+]1ccc(/C=C/c2cccc3ccccc23)cc1` are 5.3 µM, 220 µM and 42.
In the same order, the values of `Cc1c[n+](CCO)ccc1/C=C/c1cccc2ccccc12` are 1.7 µM, 27 µM and 16.
